Hits are enriched below; roughly 6.7% of the tested compounds scored in any of these assays.
Beta cell apopt: inhibitors of cytokine-induced beta cell apoptosis, primary screen, luminescence; protection from apoptosis, % (test concentration not listed); 0.8% of 300,000 active; INS-1E cytokine-induced death, ATP luminescence, 48 h; percent of positive-control rescue, neutral wells zero; AID 435005, 2010;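 active = Every replicate reaches about 75%, or at least half do and their mean reaches it too, limit read from the data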;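 note: 0% = cytokine-treated negative control wells and 100% = positive control rescue; higher means more ATP so stronger rescue from cytokine killing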
CHOP inh: inhibitors of CHOP promoter induction, primary screen, cell-based, unfolded protein response, luciferase reporter | CHO-K1 CHOP-promoter luciferase, tunicamycin-induced, 15-18 h | 3.8% of 220,000 active | AID 2732, 2010 | inhibition, % at 10 µM;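 active = compounds that reduced the stress-induced luciferase reporter signal by more than about 70% of percent inhibition, limit read from the data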;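 note: 0% = tunicamycin plus vehicle and 100% = wells without tunicamycin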
CSC inhib: cancer stem cell viability inhibitors, primary screen, luminescence; cancer stem cell-like cells viability; inhibition, % at 7.5 µM; 1.1% of 300,000 active; AID 2717, 2010; in the data active = inhibition above about 75%; tested in HMLE shEcad cells
GRIN3A LBD mod: binders of NR3A ligand-binding domain, primary screen, biophysical, differential scanning fluorimetry, uHTS; Tm shift relative to glycine control, % at 25 µM; AID 1259313, 2017; NR3A LBD differential scanning fluorimetry, Tm shift; 0% = protein alone, 100% = glycine-bound protein; 2.5% of 340,000 active;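 active = melting temperature shift of at least 10% of the positive control shift, at one fixed dose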
T cruzi repl: inhibitors of intracellular T. cruzi growth, primary screen, luminescence, NIH3T3 host cells. T. cruzi beta-gal in NIH3T3, 90 h. inhibition, % (no concentration beside the values). 1.4% of 300,000 active. AID 1885, 2009;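 active = mean inhibition across valid replicates above about 55%, limit read from the data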;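 note: signal also drops with host cell toxicity which is not excluded here; 0% = plate median of DMSO wells and 100% = zero luminescence signal; higher percent means less beta-gal luminescence so fewer parasites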
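Material: NIH/3T3 host cells with β-galactosidase reporter T. cruzi; Input: 5,000 host fibroblasts per well; Medium: DMEM, 2% fetal bovine serum; Compound: 50 nL DMSO compound solution per well; Schedule: 3 h host attachment, then at least 90 h co-culture; Detection: luminescent β-galactosidase signal after 60 min lysis.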
PREPL inh: PREPL enzyme inhibitors, primary screen, biochemical, fluorescence polarization | recombinant PREPL, fluorescence polarization activity-based probe | 0.68% of 320,000 active | Prolyl endopeptidase-like (Homo sapiens), Q4J6C6 | inhibition, % at 5.96 µM; in the data active = inhibition above about 43%;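 note: 0% = enzyme with DMSO and 100% = wells lacking enzyme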
Target sequence (Q4J6C6 whole entry, looked up): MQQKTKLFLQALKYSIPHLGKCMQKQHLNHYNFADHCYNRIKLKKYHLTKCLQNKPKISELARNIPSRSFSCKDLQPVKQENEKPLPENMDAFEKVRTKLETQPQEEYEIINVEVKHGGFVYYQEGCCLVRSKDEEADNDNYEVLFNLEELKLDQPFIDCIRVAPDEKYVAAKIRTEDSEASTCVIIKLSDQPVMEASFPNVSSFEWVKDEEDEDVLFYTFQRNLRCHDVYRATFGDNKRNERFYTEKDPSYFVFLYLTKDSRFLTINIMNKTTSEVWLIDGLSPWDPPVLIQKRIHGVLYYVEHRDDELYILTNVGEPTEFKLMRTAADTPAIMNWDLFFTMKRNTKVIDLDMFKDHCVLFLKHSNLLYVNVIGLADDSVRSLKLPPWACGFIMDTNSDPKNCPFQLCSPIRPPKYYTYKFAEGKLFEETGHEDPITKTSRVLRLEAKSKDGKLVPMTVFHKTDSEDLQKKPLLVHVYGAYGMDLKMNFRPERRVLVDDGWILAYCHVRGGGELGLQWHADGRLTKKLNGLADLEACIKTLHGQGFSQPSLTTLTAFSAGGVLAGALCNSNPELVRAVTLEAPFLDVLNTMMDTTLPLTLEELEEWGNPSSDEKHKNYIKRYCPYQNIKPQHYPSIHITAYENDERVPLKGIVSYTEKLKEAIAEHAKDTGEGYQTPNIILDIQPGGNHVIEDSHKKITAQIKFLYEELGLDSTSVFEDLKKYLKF
* = called active by the depositor; / = not tested or not shown.

SMILES	Beta cell apopt	CHOP inh	CSC inhib	GRIN3A LBD mod	T cruzi repl	PREPL inh
Cc1ccc(OCC(=O)NCCNC(=O)c2ccccn2)cc1	3	/	/	0	5	-1
Cn1c(C(=O)NCCc2c[nH]c3ccccc23)cc2sccc21	-1	/	8	16*	4	3
Cc1ccc(C(=O)NC(=C(Cl)Cl)S(=O)(=O)c2ccc(C)cc2)cc1	-12	9	96*	-2	-2	2
Cc1ccc(S(=O)(=O)N2CCCC2)cc1C(=O)NCCOc1ccccc1	-8	/	-1	2	/	-2
O=C(COC(=O)c1ccc(Cl)nc1)NCCc1ccc(F)cc1	0	/	-23	-2	/	1
CSCCC(NS(=O)(=O)c1ccccc1F)C(=O)N1CCCCCC1 (configuration not stated)	-5	/	2	1	8	15
NCCNC[C@@H]1COC2(CCCCCCCCCCC2)O1	-15	-18	-8	1	10	-35
COCCNCC(=O)Nc1ccc(OC(F)(F)F)cc1	-11	8	-9	-1	-11	2
Cc1ccc(-c2cn(-c3ccc(OC(F)F)cc3)c3[n+]2CCCCC3)cc1	100*	8	-2	0	49	12
COc1ccccc1Nc1nc(N)nc(CSC(=S)N2CCC(C)CC2)n1	0	46	19	2	37	11
Cc1ccc(OCC(=O)NCCNC(=O)c2cnccn2)cc1C	/	/	/	-5	-4	/
COc1ccc(-c2ccc(CCC(=O)O)n2CC(=O)Nc2ccccc2C)cc1	/	/	/	0	-7	14
COc1cccc2sc(Nc3nc4ccc(NC(C)=O)cc4s3)nc12	15	-54	43	31*	29	7
CCN(CC)S(=O)(=O)c1ccc(N/N=C/c2ccc(O)cc2O)nc1	66	83*	112*	24*	26	11
Cc1cccc(C)c1NC1=NCCCCC1	-3	18	2	1	-11	-7
CC(C)(c1ccccc1)c1ccc(OCCCN2CCNCC2)cc1	9	2	80*	-2	64*	-19
O=C(Nc1cc(S(=O)(=O)Nc2ccccc2Cl)ccc1O)c1sc2cc(Cl)ccc2c1Cl	1	7	22	150*	6	-1
CC(=O)c1c(N2CCN(C)CC2)nc(=S)n(Cc2ccccc2)c1C	-6	25	/	10*	3	-4
COCCCn1c2nc3ccccc3nc2c2c(=O)n(-c3ccccc3OC)cnc21	3	4	-11	2	16	-6
O=C(C=Cc1cccnc1)c1ccccc1	/	/	/	0	/	/
CC(C)Cc1n[nH]c(=O)[nH]1	1	83*	6	-2	-6	5
Cn1cc(S(=O)(=O)N2CCNCC2)cc1C(N)=O	-1	/	15	0	/	11
CCOc1ccc(NC(=O)c2ccc(NS(=O)(=O)c3cccs3)cc2)cc1	3	/	11	24*	3	12
COc1ccc(C(=O)c2ccc(Cl)cc2)cc1	0	-23	-2	0	-9	-10
CCCCNC(=O)C1C2C=CC(C2)C1C(=O)O (configuration not stated)	-5	0	-1	-4	-7	-9
SMILES	Beta cell apopt	CHOP inh	CSC inhib	GRIN3A LBD mod	T cruzi repl	PREPL inh
O=C(Nc1ccn(Cc2ccccc2F)n1)c1ccc(COc2ccccc2Cl)cc1	6	74*	139*	-4	24	-10
O=C(CSc1nnc(C2CC2)n1-c1ccccc1)N1CCCC1	-5	/	11	0	/	18
COc1cccc(/C=N/NC(=O)CNC(=O)C(c2ccccc2)c2ccccc2)c1O	70	/	/	-4	-15	4
Cc1ccc(-n2c(=O)[nH]c3c(C(N)=O)nc(CC(C)C)nc32)cc1	-8	49	-15	-2	0	-1
Cc1cccc2cc(CN(Cc3cccnc3)C(=O)c3ccncc3)c(=O)[nH]c12	-9	6	0	-1	-11	0
Cc1ccc(C)c(-c2cc(C(=O)NNC(=S)NCC(C)C)c3ccccc3n2)c1	28	27	21	12*	-26	-12
N#CC12CCCCC1CC1CCCCC1(C#N)N2CCO (configuration not stated)	-2	25	-11	-4	-14	5
OCCC1CN(Cc2cnc(-c3cccc4ccccc34)nc2)CCN1C1CCCCC1 (configuration not stated)	5	-1	9	-2	1	14
O=C1NN(c2ccccc2)C(=O)/C1=C/c1ccc(-c2ccc(C(=O)O)cc2)o1	/	/	-8	2	0	-7
CCCCC1=CC2=C(c3ccco3)C(=O)C(C)(OC(=O)c3ccc(OC)cc3)C(=O)C2=CN1CC1CC1 (configuration not stated)	-2	90*	-3	0	2	11
Cc1cc(C)n(Cc2ccc(NC(=O)c3ccc(COc4ccccc4Br)cc3)cc2)n1	78*	43	125*	10*	60*	-10
COc1ccc(CNC(=O)CN(C(=O)c2snc(C(N)=O)c2N)c2ccc(OC)c(OC)c2)cc1	-12	/	-4	-2	9	8
COc1ccc(S(=O)(=O)N2CCN(Cc3ccccc3)CC2)cc1	1	31	-8	11*	4	-3
O=C(C1CCC(C(=O)N2CCc3ccccc32)CC1)N1CCc2ccccc21 (configuration not stated)	/	56	10	-2	2	22
CCC(C)c1ccc(OCC(=O)Nc2ccc3c(c2)C(=O)NC3=O)cc1 (configuration not stated)	2	/	2	1	-11	-8
Cc1ccc(Oc2nccc(-c3ccc(Cl)cc3)n2)cc1	-4	78*	11	1	8	6
CCCCN1C(=O)/C(=C2\SC(N3CCCCC3)=NC2=O)c2ccccc21	80*	23	42	8	44	30
CCOC(=O)c1c(S(=O)(=O)Nc2ccc(F)cc2C)c(C)n(C)c1C	/	/	-4	0	32	2
Cc1[nH]n(-c2ccc(Cl)cc2)c(=O)c1C=Nc1ccc(S(=O)(=O)N2CCOCC2)cc1	7	19	25	32*	-2	-1
Cc1cc(C)c2nc(SCC(=O)NCCC3=CCCCC3)cc(C)c2c1	-3	92*	4	8	-2	9
